Compound activity as filed in PubChem BioAssay.
Cneo AK release = Cryptococcus neoformans cell lysis inducers, primary screen, AK release luminescence, single concentration; lysis activity, % at 15 µM; AID 651654, 2012; 360,000 tested, 0.2% active; C. neoformans lysis, adenylate kinase release luminescence, 4 h; normalised: neutral wells 0, clomiphene wells 100;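 active = mean lysis activity across replicates of at least 80%, whatever share of replicates individually reach that level; inactive = mean lysis activity below 80%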
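read-out = cell lysis signal | test system = log-phase Cryptococcus neoformans yeast cells | input = cells at 5 × 10^6 per mL | medium = fresh YPD growth medium | signal = luminescent adenylate kinase detection reagent | timing = 4 h at 37 °C static, read 1 h later | dosing = single dose | controls = Clomiphene as positive lysis control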
PglD DTNB = C. jejuni PglD acetyltransferase inhibitors, primary screen, biochemical, DTNB colorimetric, single point; inhibition, % at 12.5 µM; purified PglD enzyme, DTNB colorimetric CoA detection; AID 602405, 2012; 360,000 tested, 0.098% active; in the data active = inhibition above about 16%, passing the limit was not always enough
rRNA inh HTS = reduced GFP signal of wild-type E. coli, primary screen, bacterial rRNA inhibitor project, GFP/RFP fluorescence, OD600, single point. E. coli WT GFP vs humanized-ribosome RFP mutants, 24 h; hits give low values; DMSO median 0, no signal -100. GFP signal change (wild-type ribosome), % (test concentration not listed). 350,000 tested, 1.6% active. AID 720706, 2013;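 active = significant combined selectivity score with lowered wild-type GFP, culture density cut under 30%, mutant RFP and density less affected; inactive = any of these conditions unmet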
CR mimetic SO = reduction of superoxide in aged yeast, primary screen, HTS; S. cerevisiae aged cells, superoxide DHE fluorescence; hits give low values; superoxide response (% of plate mean), % at 10 µM; 330,000 tested, 0.18% active; AID 2690, 2010;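 active = superoxide response under a set limit, about three screen SD below normal, cut at about 65% in these data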;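 also: yeast aged for seven days with compound at 30 °C before DHE staining; 100% = average MFI of all compound-treated wells on the plate with controls excluded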
Mot1-301 SUMO = yeast Mot1-301 growth rescue at high temperature, primary screen, SUMOylation pathway inhibitor project, S. cerevisiae, ATP luminescence, 38.5C; 320,000 tested, 1% active; growth rescue, % at 18.8 µM; AID 2716, 2010; S. cerevisiae Mot1-301 growth rescue; percent above DMSO median, 100 means doubled;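 active = every valid replicate shows activation above 250% relative to neutral control wells; inactive = the rest, any valid replicate at or below 250%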;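 also: OY570 slx delta 5 strain wells were the positive control but not used for scaling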
Numbers without * were called inactive; · = no result shown. The list is not random: actives were taken first. Their share in the collection is about 2.2%.

SMILES	Cneo AK release	PglD DTNB	rRNA inh HTS	CR mimetic SO	Mot1-301 SUMO
C[C@@H]1CN([C@@H](C)CO)S(=O)(=O)c2ccc(C#C[C@@H](C)O)cc2O[C@@H]1CN(C)Cc1ccc(-c2ccccc2)cc1	16.2	1.4	-0.2	·	·
CCOC(=O)C1(Cc2ccccc2Cl)CCN(Cc2csc(C(C)=O)c2)CC1	-0.6	-1.9	-22.8*	105.9	103.6
CN1C(=O)S/C(=C\c2ccc(-n3cncn3)cc2)C1=O	-0.5	-1.9	-22.2*	78.9	-14.8
CCOC(=O)c1cccnc1SCC(=O)N(CC)c1cccc(C)c1	-0.2	3.8	·	102.9	-19.8
CCCCN(C)CCNC(=O)c1ccc(Cn2c(=S)[nH]c3ccc(Br)cc3c2=O)cc1	·	·	-52.8*	110.0	7.9
O=C(O)C[C@@H]1CC[C@@H](NC(=O)c2ccncc2)[C@H](CO)O1	11.6	2.4	0.6	·	·
C[C@@H]1CN([C@@H](C)CO)C(=O)c2cccc(NC(=O)c3ccncc3)c2O[C@H]1CN(C)Cc1ccccc1	-0.5	-0.4	-1.5	·	·
CS(=O)(=O)Nc1ccc2c(c1)[C@@H]1C[C@H](CC(=O)NC3CCCC3)O[C@H](CO)[C@@H]1O2	4.4	2.5	5.0	·	·
O=C(CN1CCN(Cc2ccc(F)cc2)CC1)NCCc1ccccc1	-4.7	9.1	9.5	100.6	-4.7
O=C(Nc1cccc(Cl)c1)N1C[C@H]2[C@@H](c3ccccc31)[C@H](CO)N2CC1CCOCC1	-15.0	-1.8	-16.4	·	·
Cc1[nH]n(-c2ccccc2)c(=O)c1C(c1ccc(C(=O)O)cc1)c1c(C)[nH]n(-c2ccccc2)c1=O	·	·	-18.8*	102.2	6.9
COc1cc(C=O)ccc1Oc1nc(Nc2ccc(F)cc2F)nc(N2CCOCC2)n1	·	·	-8.4	104.0	334.3*
Cc1sc2ncnc(Sc3ccccc3C(=O)Nc3ccc(C#N)cc3)c2c1C	·	·	-22.8*	96.5	19.3
O=C(C[C@@H]1C[C@@H]2c3cc(NC(=O)Cc4ccncc4)ccc3O[C@@H]2[C@H](CO)O1)NCc1cccnc1	-4.6	7.7	4.3	·	·
CCNC(=O)c1c(C)nc2ccccn12	-0.8	-3.3	·	93.2	·
C[C@@H]1CN([C@@H](C)CO)S(=O)(=O)c2ccc(C#C[C@@H](C)O)cc2O[C@@H]1CN(C)C(=O)C1CCCCC1	105.2*	5.3	1.3	·	·
O=C1CN(S(=O)(=O)c2cccc(F)c2)C[C@@H]2[C@H](c3ccc(-c4ccccc4)cc3)[C@@H](CO)N12	·	·	1.7	·	·
COc1ccc(C2CC(=O)C=C(NCc3ccc4c(c3)OCO4)C2)cc1 (stereo not given)	·	·	-23.9*	92.7	18.5
Cc1ccc(NC(=S)N/N=C2/CCCCc3ccccc32)cc1	6.2	-3.6	-4.2	97.2	6.0
COc1cc2c(cc1OC)CN(CC(=O)Nc1ccccc1C#N)CC2	2.5	-4.8	·	94.1	-12.2
COC(=O)c1ccc(N)c(CS(=O)(=O)c2ccc(Cl)cc2)c1	-0.2	3.3	-3.1	106.8	-18.0
CCN(CC(=O)Nc1ccccc1OC)CC(=O)Nc1ccccc1-c1ccccc1	·	·	-32.0*	92.2	0.6
CCOCCCNC(=O)C(NC(=O)c1ccc(NC(C)=O)cc1)c1ccccc1 (stereo not given)	·	·	16.7	61.2*	-9.6
CCC(C)c1ccc(O)c(NC(=O)c2cccnc2)c1 (stereo not given)	-1.9	·	·	106.2	390.2*
O=S(=O)(c1ccc(S(=O)(=O)N(Cc2cccs2)CC2CCCO2)cc1)N1CCCCC1 (stereo not given)	-1.1	-0.9	·	91.7	·
SMILES	Cneo AK release	PglD DTNB	rRNA inh HTS	CR mimetic SO	Mot1-301 SUMO
COc1ccc(CNC(=O)C[C@@H]2CC[C@@H]3[C@H](COc4ccc(NC(=O)C5CC5)cc4C(=O)N3C)O2)cc1	3.7	3.1	1.7	·	·
COc1ccccc1N1CCN(C(=O)CCc2nnc3ccc(N4CCC(C)CC4)nn23)CC1	-0.8	1.3	-23.0*	104.7	-7.7
CCC(=O)N(C)C[C@@H]1Oc2cc(C#Cc3ccncc3)ccc2S(=O)(=O)N([C@@H](C)CO)C[C@H]1C	-1.1	3.5	0.8	·	·
O=C(CCCN1C(=O)C(=Cc2ccc3c(c2)OCO3)SC1=S)Nc1ccc(C(=O)O)c(O)c1	-0.7	5.5	-26.2*	·	·
Cc1ccc(C)c(NC(=O)C(NCC(C)(C)N2CCOCC2)c2ccccc2)c1 (stereo not given)	23.3	4.8	·	90.0	767.1*
Cc1ccc(NC(=S)c2ccccc2)cc1	-2.9	-3.1	·	94.5	323.6*
COc1cccc(C(=O)Nc2ccc3c(c2)OC[C@H](C)N(C(=O)C2CCCC2)C[C@@H](C)[C@H](OC)CN(C)C3=O)c1	-2.0	5.6	1.3	·	·
CN(C)c1cccc2c1c(NC(=O)Nc1ccccc1)nn2C	·	·	-17.9*	99.9	2.8
C[C@H]1CN([C@@H](C)CO)C(=O)c2cc(NC(=O)c3ccncc3)ccc2O[C@@H]1CN(C)Cc1ccc(C(=O)O)cc1	-0.2	0.9	4.6	·	·
CCOC(=O)NC(=O)COC(=O)CCCSc1nc2ccccc2s1	·	·	-26.6*	109.6	-6.7
O=C(N/N=C/C(Br)=C\c1ccccc1)c1cccs1	-2.3	8.0	-12.4	95.8	299.5*
COc1ccc2nc(C)cc(SCC(=O)Nc3c(C)cc(C)cc3C)c2c1	10.9	-0.4	·	86.9	-15.4
Cc1ccc(S(=O)(=O)N(C)C[C@H]2Oc3ccc(NC(=O)Nc4ccccc4)cc3C(=O)N([C@H](C)CO)C[C@H]2C)cc1	0.3	6.2	3.7	·	·
CC(C)COc1ccc(C(=O)NC(Cc2c[nH]c3ccccc23)C(=O)NN)cc1 (stereo not given)	·	·	-34.7*	87.9	2.4
COC(=O)[C@H]1[C@H](CO)[C@H]2Cn3c(ccc(-c4cccc(F)c4)c3=O)[C@H]2N1C(C)=O	13.8	0.9	0.5	·	·
Cc1ccc(S(=O)(=O)/N=C(/Nc2ccccc2C)c2ccccc2)cc1	0.0	3.0	-23.0*	106.7	24.6
Cc1ccc(C2NC(=O)c3[nH]nc(-c4ccccc4)c32)cc1 (stereo not given)	·	·	-18.6*	·	·
